The values below come from ChEMBL document CHEMBL4699473, “Discovery of Bispecific Antagonists of Retinol Binding Protein 4 That Stabilize Transthyretin Tetramers: Scaffolding Hopping, Optimization, and Preclinical Pharmacological Evaluation as a Potential Therapy for Two Common Age-Related Comorbidities” (J Med Chem, 2020).

In data set [1] the target is T1, Retinol-binding protein 4 (Homo sapiens, UniProt P02753). The data set is described as follows: Displacement of [3H]-all-trans-retinol from biotinylated human urine derived RBP4 measured after 16 hrs by scintillation proximity assay. On the technique in general: Loss of bound radioactivity is the signal in a displacement assay; it reports binding, not function.
Data set [2] deals with T2, Transthyretin (Homo sapiens, UniProt P02766). The data set is described as follows: Displacement of FITC-diclofenac from human plasma derived TTR measured after overnight incubation by fluorescence polarization assay. The data set is classed as cell-free. The procedure, abridged:
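Incubated overnight at 4 °C, then fluorescence polarization read. Nonspecific binding defined with 500 μM unlabeled diclofenac.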
On the technique in general: In fluorescence polarisation assays a small probe gives low polarisation when free and higher when bound to something large.

Data set [3] concerns the target T2, Transthyretin. The data set is described as follows: Stabilization of human His-tagged TTR (Gly21 to Glu147) expressed in HEK293 cells assessed as reduction in acid-induced protein aggregation by measuring reduction in high molecular aggregates at 50 uM incubated for 72 hrs at pH 4 by Western blot analysis relative to control. The data set is classed as cell-based. The gist of the method: (§1)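 Human TTR (2 μL of 167 μM) incubated in 50 mM sodium acetate pH 4.0, 100 mM KCl, with or without 50 μM compound (DMSO vehicle), 72 h at 37 °C. Neutralized with 500 mM sodium phosphate pH 8.0 plus CHAPS, cross-linked, then run on SDS-PAGE and anti-TTR Western blot. Pixel volumes of high-molecular-weight and monomer bands quantified. At least three independent experiments; one-way ANOVA with Holm–Sidak test.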
In general terms: Immunoblotting shows a protein as a band on a membrane.

Data set [4] addresses T2, Transthyretin. The data set can be described thus: Stabilization of human His-tagged TTR (Gly21 to Glu147) expressed in HEK293 cells assessed as reduction in acid-induced protein aggregation by measuring increase in TTR monomer level at 50 uM incubated for 72 hrs at pH 4 by Western blot. The data set is classed as cell-based. The gist of the method: as §1
Data set [5] in a line: Kinetic solubility of the compound in pH 7.4 PBS buffer by UV/VIS-HPLC method. The data set is classed as physicochemical. The note with it: read-out: Kinetic_solubility. The gist of the method: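 Kinetic solubility measured in buffer at pH 7.4.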
Data set [6] in a line: Stability in Sprague-Dawley rat liver microsomes assessed as parent compound remaining measured after 30 mins. The data set is classed as ADME, Microsome. The conditions noted are these: 0.5 h. The gist of the method: (§2)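 Parent compound remaining after 30 min incubation with human, rat, mouse or cynomolgus monkey liver microsomes, expressed as %.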
A short description of data set [7]: Stability in CD-1 mouse liver microsomes assessed as parent compound remaining measured after 30 mins. In kind it is ADME, Microsome. The note with it: 0.5 h. The procedure, abridged: as §2
A short description of data set [8]: Stability in cynomolgus monkey liver microsomes assessed as parent compound remaining measured after 30 mins. In kind it is ADME, Macaca fascicularis, Microsome. The conditions noted are these: 0.5 h. The procedure, abridged: as §2
Data set [9] can be described thus: Stability in human liver microsomes assessed as parent compound remaining measured after 30 mins. The note with it: 0.5 h. The data set is classed as ADME, Microsome. The procedure, abridged: as §2
A further data set concerns the target CYP2C9 (Homo sapiens, UniProt P11712). The data set is described as follows: Inhibition of recombinant human CYP2C9 expressed in insect cell microsomes at 10 uM using 7-methoxy-4-trifluoromethylcoumarin as substrate measured after 15 to 45 mins in presence of NADPH by fluorescence assay relative to control. The data set is classed as ADME, Microsome. The conditions noted are these: probe 7-methoxy-4-trifluoromethylcoumarin, time 15-45 min.

The target in another data set is CYP2C19 (Homo sapiens, UniProt P33261). The data set is described as follows: Inhibition of recombinant human CYP2C19 expressed in insect cell microsomes at 10 uM using fluorescence probe as substrate measured after 15 to 45 mins in presence of NADPH by fluorescence assay relative to control. The data set is classed as ADME, Microsome. The note with it: time 15-45 min.
Sequence of CYP2C19 (P33261 whole entry): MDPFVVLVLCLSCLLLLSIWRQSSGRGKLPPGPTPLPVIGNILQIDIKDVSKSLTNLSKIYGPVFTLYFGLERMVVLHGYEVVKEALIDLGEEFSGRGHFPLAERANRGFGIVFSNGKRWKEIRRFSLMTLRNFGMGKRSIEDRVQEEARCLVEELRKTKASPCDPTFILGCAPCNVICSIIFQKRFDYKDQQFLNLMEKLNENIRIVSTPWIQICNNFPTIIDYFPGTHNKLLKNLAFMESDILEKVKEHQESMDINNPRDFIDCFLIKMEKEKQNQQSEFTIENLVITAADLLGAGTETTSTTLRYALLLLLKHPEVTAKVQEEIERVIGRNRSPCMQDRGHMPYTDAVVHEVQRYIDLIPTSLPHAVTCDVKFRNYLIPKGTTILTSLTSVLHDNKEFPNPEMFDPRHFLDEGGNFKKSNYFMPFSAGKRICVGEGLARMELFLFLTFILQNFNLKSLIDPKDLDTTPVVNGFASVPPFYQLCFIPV

In another data set the target is CYP2D6 (Homo sapiens, UniProt P10635). The data set is described as follows: Inhibition of recombinant human CYP2D6 expressed in insect cell microsomes at 10 uM using fluorescence probe as substrate measured after 15 to 45 mins in presence of NADPH by fluorescence assay relative to control. The conditions noted are these: time 15-45 min. In kind it is ADME, Microsome.
Sequence of CYP2D6 (P10635 whole entry): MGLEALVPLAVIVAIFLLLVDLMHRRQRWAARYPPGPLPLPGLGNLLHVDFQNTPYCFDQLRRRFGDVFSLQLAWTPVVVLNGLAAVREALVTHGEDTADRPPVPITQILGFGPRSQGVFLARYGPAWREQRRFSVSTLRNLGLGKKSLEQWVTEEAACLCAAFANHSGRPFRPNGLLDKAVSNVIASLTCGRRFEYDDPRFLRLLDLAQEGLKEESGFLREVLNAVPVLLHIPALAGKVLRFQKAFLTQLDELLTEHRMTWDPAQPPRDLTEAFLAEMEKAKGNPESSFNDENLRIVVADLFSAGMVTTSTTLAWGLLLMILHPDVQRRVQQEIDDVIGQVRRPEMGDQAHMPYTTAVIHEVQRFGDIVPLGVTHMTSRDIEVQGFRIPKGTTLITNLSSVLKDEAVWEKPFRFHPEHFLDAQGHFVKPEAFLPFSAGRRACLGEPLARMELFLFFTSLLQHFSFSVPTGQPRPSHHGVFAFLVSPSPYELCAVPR

The next data set deals with CYP3A4 (Homo sapiens, UniProt P08684). The data set can be described thus: Inhibition of recombinant human CYP3A4 expressed in insect cell microsomes at 10 uM using fluorescence probe as substrate measured after 15 to 45 mins in presence of NADPH by fluorescence assay relative to control. The data set is classed as ADME, Microsome. The conditions noted are these: time 15-45 min.
Sequence of CYP3A4 (P08684 whole entry): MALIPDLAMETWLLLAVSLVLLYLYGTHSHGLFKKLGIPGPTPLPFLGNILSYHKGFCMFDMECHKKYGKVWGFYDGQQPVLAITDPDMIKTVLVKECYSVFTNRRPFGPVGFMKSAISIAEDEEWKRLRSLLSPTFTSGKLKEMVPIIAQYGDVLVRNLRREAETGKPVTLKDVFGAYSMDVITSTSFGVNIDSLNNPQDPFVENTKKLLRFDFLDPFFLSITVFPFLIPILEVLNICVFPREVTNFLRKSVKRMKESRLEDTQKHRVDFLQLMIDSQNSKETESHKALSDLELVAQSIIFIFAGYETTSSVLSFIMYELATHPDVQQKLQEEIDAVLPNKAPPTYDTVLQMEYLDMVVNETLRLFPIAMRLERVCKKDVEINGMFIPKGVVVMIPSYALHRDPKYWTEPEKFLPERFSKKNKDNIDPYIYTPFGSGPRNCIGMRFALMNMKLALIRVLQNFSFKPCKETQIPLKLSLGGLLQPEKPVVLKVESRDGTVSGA

Data set [10] in a line: Initial drug level in CD-1 mouse at 2 mg/kg, iv by LC-MS/MS analysis. In kind it is ADME, organism-based. The note with it: in vivo. The procedure, abridged:
(§3)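 Drug-naive adult male CD-1 mice, three per group, given a single IV 2 mg/kg dose in 3% dimethylacetamide/45% PEG300/12% ethanol/40% sterile water. Blood compound concentrations followed over time. C0 is the observed concentration at time zero, half-life is from the terminal elimination phase, and Vss is at steady state. Reported as mean (SD).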

Data set [11] can be described thus: Apparent terminal phase half life in CD-1 mouse at 2 mg/kg, iv by LC-MS/MS analysis. The data set is classed as ADME, organism-based. The note with it: in vivo. The procedure, abridged: as §3
Data set [12] is described as follows: Volume of distribution at steady state in CD-1 mouse at 2 mg/kg, iv by LC-MS/MS analysis. The data set is classed as ADME, organism-based. The conditions noted are these: in vivo. The procedure, abridged: as §3
The nature of data set [13]: Cmax in CD-1 mouse at 5 mg/kg, po administered via gavage by LC-MS/MS analysis. The data set is classed as ADME, organism-based. The arrangement: route oral, dose 5 mg/kg. The conditions noted are these: in vivo. The gist of the method: (§4)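 Drug-naive adult male CD-1 mice, three per group, given a single oral 5 mg/kg dose in 2% Tween 80 in 0.9% saline. Compound levels measured in blood over time. Values are the mean (SD) of the PK parameters; %F is derived against the 2 mg/kg IV group.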

Data set [14] can be described thus: Tmax in CD-1 mouse at 5 mg/kg, po administered via gavage by LC-MS/MS analysis. The conditions noted are these: in vivo. The data set is classed as ADME, organism-based. The gist of the method:
as §4

Data set [15] is described as follows: Apparent terminal phase half life in CD-1 mouse at 5 mg/kg, po administered via gavage by LC-MS/MS analysis. The conditions noted are these: in vivo. In kind it is ADME, organism-based. The gist of the method:
as §4

Data set [16] in a line: AUC (infinity) in CD-1 mouse at 5 mg/kg, po administered via gavage by LC-MS/MS analysis. The data set is classed as ADME, organism-based. Also noted: route oral, time infinity, dose 5 mg/kg. The note with it: in vivo. The procedure, abridged:
as §4

Data set [17] in a line: Oral bioavailability in CD-1 mouse at 5 mg/kg administered via gavage by LC-MS/MS analysis. The data set is classed as ADME, organism-based. The note with it: in vivo. The procedure, abridged:
as §4

The nature of data set [18]: In vivo antagonist activity at TTR-RBP4 complex in CD-1 mouse assessed as reduction in serum RBP4 level at 25 mg/kg, po administered via gavage measured after 6 hrs by ELISA relative to control. The data set is classed as functional. The arrangement: scale not given: the % may be the effect or the level left. The gist of the method:
(§5)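 Male mice received a single oral dose of 25 mg/kg; serum RBP4 was followed over time, with the 6 h and 24 h points reported as % reduction. Three mice per group; values are mean ± SD.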

Another data set concerns Mus musculus. The data set can be described thus: Effect on serum TTR level in CD-1 mouse at 25 mg/kg, po administered via gavage. The data set is classed as functional, organism-based.
Data set [19] is described as follows: In vivo antagonist activity at TTR-RBP4 complex in CD-1 mouse assessed as reduction in serum RBP4 level at 25 mg/kg, po administered via gavage measured after 24 hrs by ELISA relative to control. The arrangement: scale not given: the % may be the effect or the level left. The data set is classed as functional. The gist of the method: as §5
In data set [20] the target is T1, Retinol-binding protein 4. The data set can be described thus: Displacement of [3H]-all-trans-retinol from MBP-tagged RBP4 (unknown origin) expressed in Escherichia coli assessed as reduction in untagged Eu-labelled TTR-RBP4 interaction measured after overnight incubation by HTRF assay.

≈ marks a conversion by molar mass, not a printed value. Calls of active or inactive are those of the source. The calls are words filed in the database; no cut-off is given here.

Sequence of CYP2C9 (P11712 whole entry): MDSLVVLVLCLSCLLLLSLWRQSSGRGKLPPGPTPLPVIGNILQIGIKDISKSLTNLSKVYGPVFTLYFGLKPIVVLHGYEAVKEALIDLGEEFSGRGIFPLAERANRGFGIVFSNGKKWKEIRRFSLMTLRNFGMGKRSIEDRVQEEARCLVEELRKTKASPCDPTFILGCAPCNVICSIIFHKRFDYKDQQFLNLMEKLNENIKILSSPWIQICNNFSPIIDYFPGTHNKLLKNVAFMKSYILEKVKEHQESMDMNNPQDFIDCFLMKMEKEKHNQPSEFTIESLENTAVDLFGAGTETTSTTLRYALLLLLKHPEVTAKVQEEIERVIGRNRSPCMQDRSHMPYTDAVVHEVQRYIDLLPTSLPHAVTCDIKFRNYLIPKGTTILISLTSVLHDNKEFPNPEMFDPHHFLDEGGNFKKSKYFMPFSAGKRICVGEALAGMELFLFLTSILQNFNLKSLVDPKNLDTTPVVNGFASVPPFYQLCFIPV

Usually IC50 stands for the concentration at which inhibition is half-maximal. `Cc1cc(C(=O)O)nc(N2CC(Oc3ccccc3C(F)(F)F)C2)n1` had an IC50 in data set [1] of over 3 µM.
Turning to `Cc1cc(C(=O)O)nc(N2CCC(COc3cccc(Cl)c3C(F)(F)F)C2)n1` (racemic), the IC50 is 0.18 µM in data set [1] and 3.9 µM on Transthyretin [2].
Consider `O=C(O)c1ccc2nc(-c3cc(Cl)cc(Cl)c3)oc2c1`, for which the fold change (FC) on Transthyretin [3] was 3.6. On Transthyretin [4], the outcome was Active.
As usually defined, the inhibition is how much of the control response was suppressed. By Vdss is commonly meant a proportionality between amount in the body and measured concentration, not a real space. For orientation: Cmax means the peak of the concentration-time curve. The term Tmax denotes the time from dosing to the highest level. Broadly, the AUC is the area under the concentration-time curve, a measure of exposure. Take `Cc1cc(C(=O)O)nc(N2CCC(COc3ccccc3C(F)(F)F)C2)n1` (racemic): the solubility kinetic in data set [5] worked out at 187 µM (≈ 71.5 µg/mL). Further, the Stabilty is listed as 93% in data set [6], 95% in data set [7], 103% in data set [8] and 105% in data set [9]. Moreover, the inhibition at 10 µM at CYP2C9 was 0%; at CYP2C19, 8%; at CYP2D6 it was 18.1%; on CYP3A4 it was 2.2%. Moreover, the C0 in [10] was found to be 9129 ng/mL. Further, in [11], the “beta t1/2” value stood at 8.6 h. The Vdss in data set [12] was 0.518 L/kg. In data set [13], this compound yielded a Cmax of 3030 ng/mL. In addition, in data set [14], the time of peak concentration (Tmax) came to 0.83 h. Moreover, the t1/2 in data set [15] was 9.9 h. The compound further gave an AUC in data set [16] of 52439 ng·h/mL. For the same compound, in [17], the F was 52%. Moreover, the Activity in data set [18] came out at 81%; in data set [19], 64%. The result in the data set on Mus musculus was inactive. Moreover, at Transthyretin [3], the fold change (FC) was found to be 4.7. The outcome at Transthyretin [4] was Active.
As to `CC1=C(/C=C/C(C)=C/C=C/C(C)=C/CO)C(C)(C)CCC1`, the outcome at Transthyretin [4] was Active.
With `Cc1cc(C(=O)O)nc(N2CCC(COc3ccc(F)cc3C(F)(F)F)C2)n1` (racemic), the results for the IC50 (in data set [1]; in [20]; on Transthyretin [2]) were 0.24 µM, 0.87 µM and 3.9 µM, respectively.
In the case of `Cc1cc(C(=O)O)nc(N2CCC(COc3cc(C(F)(F)F)cc(C(F)(F)F)c3)C2)n1` (racemic), the IC50 in data set [1] is 1.6 µM; at Transthyretin [2], over 30 µM.
On the same counts, the results for `COc1ccc(C(F)(F)F)c(OCC2CCN(c3nc(C)cc(C(=O)O)n3)C2)c1` (racemic) are over 3 µM and over 30 µM.
